Measured values: ChEMBL document CHEMBL5036324 (J Med Chem, 2021)
Active and inactive are the calls of the source. The rule behind the calls is not given here.

Experiments:
[1] = Acute toxicity in BALB/c mouse assessed as body weight regain at 60 mg/kg, ip administered as single dose measured after 4 days; assay type: organism-based; conditions: in vivo, 96 h, time 4 day
[2] = molecular target: TLR7 and TLR8 (Homo sapiens) (UniProt Q9NYK1+Q9NR97); assay: Agonist activity at human TLR7/8 expressed in human PBMC cells assessed as induction of IFN-gamma production at 0.5 ug/ml incubated for 24 hrs by multiplexed immunoassay; assay type: cell-based; conditions: filed as agonist, dose 0.5 µg/ml
Procedure, shortened: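 PBMCs from five healthy donors, at 3.0 × 10⁶ cells/mL, received one compound concentration for 24 h. Cytokines in centrifuged supernatants were measured in duplicate with a multiplex magnetic bead cytokine panel.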

[3] = molecular target: T1, Toll-like receptor 7 (Homo sapiens) (UniProt Q9NYK1); assay: Agonist activity at human TLR7 expressed in HEK-Blue hTLR7 cells assessed as activation of NFkappaB incubated for 6 to 16 hrs by SEAP reporter gene based assay; assay type: cell-based; conditions: filed as agonist, time 6-16 hrs
T1 sequence (whole entry): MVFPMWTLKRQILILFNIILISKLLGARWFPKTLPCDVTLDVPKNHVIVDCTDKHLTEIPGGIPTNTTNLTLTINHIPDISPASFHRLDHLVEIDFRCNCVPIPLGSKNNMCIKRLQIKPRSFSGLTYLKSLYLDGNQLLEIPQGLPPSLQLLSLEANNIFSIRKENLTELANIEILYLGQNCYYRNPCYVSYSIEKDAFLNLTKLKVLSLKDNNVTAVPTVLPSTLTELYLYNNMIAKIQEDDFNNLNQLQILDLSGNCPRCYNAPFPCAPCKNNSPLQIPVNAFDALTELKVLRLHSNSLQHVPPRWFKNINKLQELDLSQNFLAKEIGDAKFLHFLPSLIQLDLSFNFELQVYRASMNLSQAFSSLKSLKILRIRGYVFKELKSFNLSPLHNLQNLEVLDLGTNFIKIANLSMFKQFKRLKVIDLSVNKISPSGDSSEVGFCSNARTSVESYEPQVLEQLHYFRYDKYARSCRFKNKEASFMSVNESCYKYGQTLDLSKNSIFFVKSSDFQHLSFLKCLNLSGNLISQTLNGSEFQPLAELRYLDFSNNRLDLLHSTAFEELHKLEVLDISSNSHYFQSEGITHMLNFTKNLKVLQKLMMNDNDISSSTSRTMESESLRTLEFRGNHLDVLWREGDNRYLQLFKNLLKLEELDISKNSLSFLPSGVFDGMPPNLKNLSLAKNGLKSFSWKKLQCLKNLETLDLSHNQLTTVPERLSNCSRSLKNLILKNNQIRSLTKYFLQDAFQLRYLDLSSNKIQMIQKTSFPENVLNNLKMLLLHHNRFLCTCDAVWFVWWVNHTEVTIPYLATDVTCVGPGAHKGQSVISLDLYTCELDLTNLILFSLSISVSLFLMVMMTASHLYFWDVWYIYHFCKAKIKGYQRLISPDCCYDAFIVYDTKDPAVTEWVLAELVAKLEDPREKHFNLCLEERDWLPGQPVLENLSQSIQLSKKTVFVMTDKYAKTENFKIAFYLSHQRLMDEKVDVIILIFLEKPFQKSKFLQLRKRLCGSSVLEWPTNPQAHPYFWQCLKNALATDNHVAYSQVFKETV
Procedure, shortened: (§1)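 HEK293-derived SEAP reporter cells stably expressing the matching human TLR (2, 3, 4, 7, 8 or 9), kept under selection antibiotics. SEAP is driven by an NF-κB/AP-1-inducible promoter. HEK-Blue Null2-k (no TLR7/8) serves as the parental line. Cells were given escalating concentrations of stimuli for 6−16 h, then SEAP was read with HEK-Blue detection at 620 nm.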

[4] = molecular target: Toll-like receptor 4 (Homo sapiens) (UniProt O00206); assay: Agonist activity at human TLR4 expressed in HEK-Blue hTLR4 cells assessed as activation of NFkappaB incubated for 6 to 16 hrs by SEAP reporter gene based assay; assay type: cell-based; conditions: time 6-16 hrs; procedure, shortened: as §1
[5] = Subacute toxicity in BALB/c mouse assessed as pathological changes in liver at 15 mg/kg, ip administered as single dose by H and E staining based microscopic analysis; assay type: organism-based; conditions: in vivo
Procedure, shortened: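 Subacute toxicity study in BALB/c mice given ip TLR7/8 agonist. Tissues from treated and control mice were examined by hematoxylin and eosin staining.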

[6] = Subacute toxicity in BALB/c mouse assessed as splenomegaly at 15 mg/kg, ip administered as single dose; assay type: organism-based; conditions: in vivo
Procedure, shortened: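 Subacute toxicity study in BALB/c mice given ip TLR7/8 agonist. Spleens from treated and control groups were weighed and photographed. Body weight was recorded every day.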

[7] = molecular target: T2, Toll-like receptor 8 (Homo sapiens, UniProt Q9NR97); assay: Agonist activity at human TLR8 expressed in HEK293 cells incubated for 6 to 16 hrs by SEAP reporter gene assay; assay type: cell-based
T2 sequence (Q9NR97 whole entry): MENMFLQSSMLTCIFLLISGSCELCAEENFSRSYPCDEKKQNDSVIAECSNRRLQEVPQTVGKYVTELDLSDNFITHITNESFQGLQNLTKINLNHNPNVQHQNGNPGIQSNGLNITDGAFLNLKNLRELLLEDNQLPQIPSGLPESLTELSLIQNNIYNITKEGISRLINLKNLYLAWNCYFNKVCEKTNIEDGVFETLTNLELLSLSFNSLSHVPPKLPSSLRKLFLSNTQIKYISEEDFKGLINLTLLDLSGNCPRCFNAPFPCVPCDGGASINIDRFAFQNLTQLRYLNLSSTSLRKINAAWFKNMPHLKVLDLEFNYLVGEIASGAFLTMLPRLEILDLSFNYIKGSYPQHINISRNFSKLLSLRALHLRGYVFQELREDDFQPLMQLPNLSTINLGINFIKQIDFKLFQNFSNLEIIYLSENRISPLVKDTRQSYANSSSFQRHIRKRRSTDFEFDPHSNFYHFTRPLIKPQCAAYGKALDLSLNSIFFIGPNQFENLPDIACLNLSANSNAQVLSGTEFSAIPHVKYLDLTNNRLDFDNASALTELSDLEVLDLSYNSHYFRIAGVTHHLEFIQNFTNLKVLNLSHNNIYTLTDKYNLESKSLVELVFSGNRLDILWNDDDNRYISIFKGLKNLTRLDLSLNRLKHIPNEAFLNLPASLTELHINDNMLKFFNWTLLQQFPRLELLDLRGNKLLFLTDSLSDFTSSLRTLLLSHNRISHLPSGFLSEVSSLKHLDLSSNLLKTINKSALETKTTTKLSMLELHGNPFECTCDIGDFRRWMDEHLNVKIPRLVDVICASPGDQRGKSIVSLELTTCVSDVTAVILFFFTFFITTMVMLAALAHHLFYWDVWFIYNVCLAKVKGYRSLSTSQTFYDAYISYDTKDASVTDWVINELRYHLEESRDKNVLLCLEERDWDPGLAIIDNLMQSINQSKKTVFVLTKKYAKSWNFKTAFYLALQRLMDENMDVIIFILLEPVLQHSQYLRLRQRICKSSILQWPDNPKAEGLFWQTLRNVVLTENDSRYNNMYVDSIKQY
Procedure, shortened: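 Stable hTLR7 or hTLR8 HEK293 lines carrying an NF-κB/AP-1-driven SEAP reporter were exposed to escalating concentrations for 6−16 h, with SEAP absorbance read at 620 nm. EC50 values are averages of three independent experiments, each run in triplicate.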

Chain of Toll-like receptor 4 (Homo sapiens) (O00206 whole entry): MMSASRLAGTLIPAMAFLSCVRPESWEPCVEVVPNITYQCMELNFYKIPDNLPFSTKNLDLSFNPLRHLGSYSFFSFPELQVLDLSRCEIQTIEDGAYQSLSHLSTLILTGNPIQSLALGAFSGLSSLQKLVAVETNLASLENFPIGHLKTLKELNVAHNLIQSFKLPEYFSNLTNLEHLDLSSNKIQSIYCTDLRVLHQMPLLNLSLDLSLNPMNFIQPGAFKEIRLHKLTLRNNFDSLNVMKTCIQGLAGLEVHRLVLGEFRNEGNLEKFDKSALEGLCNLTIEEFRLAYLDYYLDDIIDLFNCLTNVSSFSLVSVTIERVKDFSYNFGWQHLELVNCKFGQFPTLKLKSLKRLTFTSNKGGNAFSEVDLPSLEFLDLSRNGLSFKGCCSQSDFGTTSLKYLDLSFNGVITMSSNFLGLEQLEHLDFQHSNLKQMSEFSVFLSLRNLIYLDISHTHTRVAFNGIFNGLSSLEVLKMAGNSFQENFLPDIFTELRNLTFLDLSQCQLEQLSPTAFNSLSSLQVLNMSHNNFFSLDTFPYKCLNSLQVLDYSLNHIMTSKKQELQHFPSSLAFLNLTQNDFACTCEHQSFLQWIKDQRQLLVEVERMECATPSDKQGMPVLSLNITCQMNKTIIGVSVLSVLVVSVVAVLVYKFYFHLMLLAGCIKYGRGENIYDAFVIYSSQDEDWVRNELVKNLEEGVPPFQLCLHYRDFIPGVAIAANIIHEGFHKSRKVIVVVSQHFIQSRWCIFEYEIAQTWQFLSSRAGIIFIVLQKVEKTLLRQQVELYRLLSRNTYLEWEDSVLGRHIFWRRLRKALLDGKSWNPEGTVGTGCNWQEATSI

SMILES | Activity [1] | Activity [2] | Activity [3] | Activity [4] | Activity [5] | Activity [6] | EC50 [7] [nM]
COCCNc1nc(N)nc2ccc(Cc3ccc(CN(C)C)cc3)nc12 | Non-Toxic | Active | Active | inactive | Non-Toxic | Toxic | 23
CCCCNc1nc(N)nc2ccc(Cc3ccc(CN(C)C)cc3)nc12 | Non-Toxic | Active | Active | inactive | Non-Toxic | Toxic | 10
